Screening results from PubChem BioAssay.
PostGolgi yeast – growth inhibition of a yeast mutant, post-Golgi transport screen; post-Golgi transport phenotypic cell assay; inhibition, % at 10 µM; 98,000 compounds, 0.9% hits;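 also: yeast cells grown in 1536-well plates; yeast grown about 18 h at 30C before absorbance read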
PostGolgi ctrl – inhibits growth of the yeast control strain. efflux-deficient yeast background strain, growth absorbance A615, 16 h. inhibition, % at 10 µM. 98,000 compounds, 5% hits
E coli WT exp – blocks growth of wild type E. coli BW25113 | 98,000 compounds, 0.15% hits | OD600 absorbance | AID 710 | growth inhibition, % at 100 µM;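 active = growth inhibition above about 50% at one test dose, limit read from the data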;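 also: growth measured after 20 h incubation at 37 °C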
Ecoli tolC – growth inhibitors of E. coli BW25113 tolC mutant | 65,000 compounds, 2.2% hits | OD615 | growth inhibition, % at 10 µM (by protocol) | AID 573;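 active = growth inhibition at or above a cutoff equal to the mean over every tested compound plus 3 SD, cut at about 60% in these data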;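 also: growth measured after 20 h incubation at 37 °C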
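test system = E. coli BW25113 ΔtolC::kan bacteria | medium = LB with kanamycin 50 µg/mL | signal = OD at 615 nm | schedule = 37 °C, 20 h exposure | evaluation = % inhibition of E. coli growth | compound dosing = one dose of 10 µM final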
Numbers without * were called inactive. Compounds with a hit are over-represented: about 6.3% of the library has one in this group of screens. Rule as the data show it, unless noted: active = inhibition above about 30%; inactive = the rest.

Results for Cc1cc(N2CCN(C(=O)c3ccco3)CC2)n2ncc(-c3ccccc3)c2n1 ?
PostGolgi yeast: 101.0*; PostGolgi ctrl: 101.6*; E coli WT exp: -4.0; Ecoli tolC: 24.8

Results for COc1ccc(-c2nc3c(c(=O)[nH]c(=O)n3Cc3ccccc3)n2Cc2ccccc2)cc1 ?
PostGolgi yeast: -0.8; PostGolgi ctrl: 35.1*; E coli WT exp: -8.0

Results for COC(=O)C(NNc1ccccc1C)(NC(=O)c1ccc(F)cc1)C(F)(F)F (stereo unspecified) ?
PostGolgi yeast: 14.2; PostGolgi ctrl: 6.8; E coli WT exp: 1.0

What do the screens show for `C=CCc1ccccc1OCC(O)CN1CCN(Cc2ccc3c(c2)OCO3)CC1` (stereo unspecified)?
PostGolgi yeast: 99.1*; PostGolgi ctrl: 45.1*; E coli WT exp: -4.0; Ecoli tolC: 8.1

How did Cc1ccc(S(=O)(=O)NC(CC(C)C)C(=O)Oc2ccc3c4c(c(=O)oc3c2)CCC4)cc1 (stereo unspecified) do in these assays?
PostGolgi yeast: 60.2*; PostGolgi ctrl: 16.3; E coli WT exp: -4.0

How did CCOc1cc(S(=O)(=O)Nc2ccc(CC)cc2)ccc1Cl do in these assays?
PostGolgi yeast: -7.6; PostGolgi ctrl: 41.4*; E coli WT exp: -16.0

How did CCOn1c(=O)c(-c2cccs2)[n+]([O-])c2ccccc21 do in these assays?
PostGolgi yeast: -4.7; PostGolgi ctrl: 41.5*; E coli WT exp: -2.0

How did Cc1ccccc1CS(=O)(=O)c1nnc([C@H](Cc2ccccc2)NC(=O)OC(C)(C)C)o1 do in these assays?
PostGolgi yeast: 36.5*; PostGolgi ctrl: 51.0*; E coli WT exp: 9.0

Results for COC(=O)c1c(C)nc(C)c2c(=O)oc3ccccc3c12 ?
PostGolgi yeast: -4.0; PostGolgi ctrl: 42.2*; E coli WT exp: -1.0; Ecoli tolC: 8.4

Results for CN(C)S(=O)(=O)c1ccc(/C(O)=C2/C(=O)C(=O)N(CCN3CCCCC3)C2c2cccnc2)cc1 (stereo unspecified) ?
Ecoli tolC: -26.1

What do the screens show for `CCN(Cc1ccccc1)C(c1ccc(C)cc1)c1nnnn1C(C)(C)CC` (stereo unspecified)?
PostGolgi yeast: 6.9; PostGolgi ctrl: 9.1; E coli WT exp: -9.0

How did COc1ccc(C(=O)ON=C2CCN(c3ccc([N+](=O)[O-])cc3)CC2)cc1 do in these assays?
PostGolgi yeast: 5.5; PostGolgi ctrl: 35.8*; E coli WT exp: -4.0

Results for S=c1[nH]nc(C23CC4CC(CC(C4)C2)C3)n1Cc1ccco1 ?
PostGolgi yeast: 2.5; PostGolgi ctrl: 44.9*; E coli WT exp: 1.0; Ecoli tolC: 33.9

Results for CCOC(=O)C1CCN(Cc2cnc(Oc3ccc(Cl)cc3C)s2)CC1 ?
PostGolgi yeast: 49.4*; PostGolgi ctrl: 16.8; E coli WT exp: 2.0

How did Cc1ccccc1N=C(NOCc1ccccc1)c1nonc1N do in these assays?
PostGolgi yeast: 10.1; PostGolgi ctrl: 36.0*; E coli WT exp: -8.0

What do the screens show for `CCOC(=O)c1cnc(-n2nc(C)cc2C)nc1NC1CCCCC1`?
PostGolgi yeast: 87.4*; PostGolgi ctrl: 67.0*; E coli WT exp: 12.0; Ecoli tolC: 100.0*

What do the screens show for `O=C(CC1(C(F)(F)F)OCCO1)Nc1ccc2c(c1)OCO2`?
PostGolgi yeast: 0.8; PostGolgi ctrl: 1.1; E coli WT exp: -1.0; Ecoli tolC: -12.2

What do the screens show for `COc1ccc(N(CC(=O)Nc2nc3ccc(C)cc3s2)S(=O)(=O)c2c(C)nn(C)c2C)cc1`?
PostGolgi yeast: -0.6; PostGolgi ctrl: 32.5*; E coli WT exp: -5.0; Ecoli tolC: 59.7

What do the screens show for `CC(C)(C)c1ccc(-c2nnc(SCCN3C(=O)c4ccccc4C3=O)o2)cc1`?
PostGolgi yeast: -3.0; PostGolgi ctrl: 33.4*; E coli WT exp: -5.0

What do the screens show for `CCOC(=O)C1=C(C)NC(=O)C(C(N)=O)C1c1ccccc1` (stereo unspecified)?
PostGolgi yeast: 1.8; PostGolgi ctrl: 33.4*; E coli WT exp: 1.0; Ecoli tolC: -12.9

Results for C[C@H](NC(=O)C1(c2ccccc2)CCN(C(=O)[C@H]2CSCN2C(=O)OC(C)(C)C)CC1)C(=O)O ?
PostGolgi yeast: 7.7; PostGolgi ctrl: 16.7; E coli WT exp: 0.0; Ecoli tolC: -20.7

How did COc1cc(=O)n(C)c2ccccc12 do in these assays?
PostGolgi yeast: 4.7; PostGolgi ctrl: 6.9; E coli WT exp: -3.0

What do the screens show for `Cc1cc2c(c(=O)n1C)C(Cc1ccccc1)C(C#N)=C(N)O2` (stereo unspecified)?
PostGolgi yeast: 10.8; PostGolgi ctrl: -4.3; E coli WT exp: 8.0; Ecoli tolC: 2.4

What do the screens show for `CCC(C)NS(=O)(=O)c1ccc(S(=O)(=O)N(CC(=O)Nc2ccccc2)CC2CCCO2)cc1` (stereo unspecified)?
PostGolgi yeast: -5.8; PostGolgi ctrl: -4.5; E coli WT exp: -10.0

How did Cc1cccc(N2CCN(C(=O)Cc3cn(C)c4ccccc34)CC2)c1C do in these assays?
PostGolgi yeast: 7.7; PostGolgi ctrl: 43.5*; E coli WT exp: -9.0

Results for Cc1cc2c(cc(C(=O)OC(C(=O)NCc3ccco3)C(C)C)n2C)o1 (stereo unspecified) ?
PostGolgi yeast: 14.7; PostGolgi ctrl: 13.8; E coli WT exp: 2.0; Ecoli tolC: 32.8

How did CC1=NN(c2ccc(F)cc2)C(=O)C1C(c1cccc(O)c1)c1c(C)[nH]n(-c2ccc(F)cc2)c1=O (stereo unspecified) do in these assays?
PostGolgi yeast: -11.7; PostGolgi ctrl: 34.7*; E coli WT exp: 7.0

How did O=C(Nc1ccccc1)N1CCC(c2ccccc2)C1 (stereo unspecified) do in these assays?
PostGolgi yeast: 10.1; PostGolgi ctrl: 5.1; E coli WT exp: 1.0; Ecoli tolC: 15.1

Results for Cc1cc(NCCN2CCOCC2)n2nc(C)c(-c3ccccc3)c2n1 ?
PostGolgi yeast: -1.4; PostGolgi ctrl: -5.2; E coli WT exp: -2.0; Ecoli tolC: -6.9

Results for Cc1ccc(C(=C2C3C=CC2C2C(=O)NC(=O)C32)c2ccc(C)cc2)cc1 (stereo unspecified) ?
PostGolgi yeast: -1.2; PostGolgi ctrl: 55.1*; E coli WT exp: 6.0

Results for Cc1ccc(-c2[nH]nc(N)c2N=Nc2cccc(Cl)c2C)cc1 ?
PostGolgi yeast: 15.4; PostGolgi ctrl: 44.5*; E coli WT exp: -16.0

How did C=CCNc1nc2c(c(=O)n(C)c(=O)n2C)n1Cc1ccc(F)cc1 do in these assays?
PostGolgi yeast: 1.1; PostGolgi ctrl: 8.2; E coli WT exp: -2.0; Ecoli tolC: 0.9

Results for O=C(NCc1cccs1)C1CCC(=O)N1C1CCCCC1 (stereo unspecified) ?
PostGolgi yeast: -2.8; PostGolgi ctrl: 13.8; E coli WT exp: 2.0; Ecoli tolC: -10.2

Results for c1ccc(CN(Cc2ccco2)C(c2ccncc2)c2nnnn2C2CCCC2)cc1 (stereo unspecified) ?
PostGolgi yeast: 1.0; PostGolgi ctrl: 20.5; E coli WT exp: -6.0; Ecoli tolC: 63.6*

Results for COc1ccc(CCNC(=O)C2CCN(Cc3nc(-c4ccccc4C)oc3C)CC2)cc1OC ?
PostGolgi yeast: 4.2; PostGolgi ctrl: -6.8; E coli WT exp: 11.0; Ecoli tolC: 7.5

Results for COc1ccc(NC(=O)NCCN2CCN(c3cccc(Cl)c3)CC2)cc1 ?
PostGolgi yeast: 42.6*; PostGolgi ctrl: 42.1*; E coli WT exp: 4.0; Ecoli tolC: -5.1

What do the screens show for `CC1=C(C(N)=O)C(c2ccncc2)n2nc(-c3ccccc3Cl)nc2N1` (stereo unspecified)?
PostGolgi yeast: -4.2; PostGolgi ctrl: 6.4; E coli WT exp: 1.0; Ecoli tolC: -19.0

How did Clc1ccc2[nH]c3c(c2c1)CCc1cn[nH]c1-3 do in these assays?
PostGolgi yeast: 74.0*; PostGolgi ctrl: 57.3*; E coli WT exp: 78.0*; Ecoli tolC: 100.0*

Results for COc1ccc(Cc2nn3c(-c4cc(OC)c(OC)c(OC)c4)nnc3s2)cc1 ?
PostGolgi yeast: 19.3; PostGolgi ctrl: 35.5*; E coli WT exp: 6.0; Ecoli tolC: 30.3

What do the screens show for `Cc1ccc(S(=O)(=O)NC2CCCc3ccccc32)cc1C` (stereo unspecified)?
PostGolgi yeast: 4.4; PostGolgi ctrl: 8.6; E coli WT exp: -10.0
